In ChEMBL document CHEMBL1125337, “Synthesis and antibacterial activity of a series of basic amides of teicoplanin and deglucoteicoplanin with polyamines” (J Med Chem, 1992):
≈ marks a conversion by molar mass, not a printed value.

Tests used:
Streptococcus pyogenes [1] = experiment: Minimum inhibitory concentration against Streptococcus pyogenes L 49; format: functional
Procedure, shortened: (§1)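 MIC (µg/mL) by microbroth dilution in Todd-Hewitt broth, final inoculum 10^4 cfu/mL, incubated 24 h at 37 °C in air.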

Streptococcus pyogenes [2] = experiment: Minimum inhibitory concentration of compound was determined against Streptococcus pyogenes L 49 in mouse; format: functional
Enterococcus faecalis = experiment: Minimum inhibitory concentration against Enterococcus faecalis ATCC 7080; format: functional
Procedure, shortened: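 Microbroth dilution MIC (µg/mL), final inoculum 10^4 cfu/mL, incubated 24 h at 37 °C in air.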

Pseudomonas aeruginosa = experiment: Minimum inhibitory concentration against Pseudomonas aeruginosa ATCC 10145; format: functional
Procedure, shortened: (§2)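 MIC (µg/mL) by microbroth dilution in Iso-Sensitest broth; final inoculum 10^4 cfu/mL; 24 h at 37 °C in air.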

Escherichia coli = experiment: Minimum inhibitory concentration against Escherichia coli L 47; format: functional; procedure, shortened: as §2
[3] = test system: Staphylococcus haemolyticus; experiment: Minimum inhibitory concentration against Staphylococcus haemolyticus L 602; format: functional; procedure, shortened: as §2
Streptococcus pyogenes [4] = experiment: Efficacy of compound administered subcutaneously against Streptococcus pyogenes L 49 Septicemia in mouse; format: functional; details: sc
Procedure, shortened: (§3)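 Mice were infected intraperitoneally with about 10^5 Strep. pyogenes L 49 cells, about 100 times the 50% lethal dose. Groups of 5–8 mice were treated once right after challenge, by the route stated in the line. ED50 (mg/kg) was derived from percentage survival at each dose on day 7 (Spearman-Kärber).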

[5] = test system: Staphylococcus epidermidis; experiment: Minimum inhibitory concentration against Staphylococcus epidermidis ATCC 12228; format: functional; procedure, shortened: as §2
Staphylococcus aureus = experiment: Minimum inhibitory concentration against Staphylococcus aureus L 165; format: functional; procedure, shortened: as §2
Streptococcus pneumoniae = experiment: Minimum inhibitory concentration against Streptococcus pneumoniae L 44; format: functional; procedure, shortened: as §1
Proteus vulgaris = experiment: Minimum inhibitory concentration against Proteus vulgaris ATCC 881; format: functional; procedure, shortened: as §2
[6] = Association constant to Ac2-L-Lys-D-Ala-D-Ala determined at pH 9; Value ranges from 5E4-7.5E4
[7] = Association constant to Ac2-L-Lys-D-Ala-D-Ala determined at pH 9; Value ranges from (9.5E4-3.5E5)
Streptococcus pyogenes [8] = experiment: Efficacy of compound administered perorally against Streptococcus pyogenes L 49 Septicemia in mouse; format: functional; details: po; procedure, shortened: as §3

Row | Structure (SMILES) | MIC (Streptococcus pyogenes [1]) | MIC (Streptococcus pyogenes [2]) | MIC (Enterococcus faecalis) | MIC (Pseudomonas aeruginosa) | MIC (Escherichia coli) | MIC [5] | MIC (Staphylococcus aureus) | MIC (Streptococcus pneumoniae) | MIC (Proteus vulgaris) | Ka [6] | Ka [7] | MIC [3] | ED50 (Streptococcus pyogenes [4]) | ED50 (Streptococcus pyogenes [8])
1 | CC(=O)N[C@@H]1[C@H](O[C@@H]2c3ccc(c(Cl)c3)Oc3cc4cc(c3O[C@@H]3O[C@@H](CO)[C@@H](O)[C@H](O)[C@@H]3NC(=O)CCCCCCC(C)C)Oc3ccc(cc3Cl)C[C@H]3NC(=O)[C@H](N)c5ccc(O)c(c5)Oc5cc(O)cc(c5)[C@H](NC3=O)C(=O)N[C@H]4C(=O)N[C@H]3C(=O)N[C@@H]2C(=O)N[C@H](C(=O)NCCNCCNCCNCCNCCN)c2cc(O)cc(O[C@H]4O[C@H](CO)[C@@H](O)[C@@H](O)[C@@H]4O)c2-c2cc3ccc2O)O[C@@H](CO)[C@@H](O)[C@@H]1O | 0.063 µg/mL (≈ 0.0301 µM) | – | 0.125 µg/mL (≈ 0.0597 µM) | – | – | 0.063 µg/mL (≈ 0.0301 µM) | 0.25 µg/mL (≈ 0.119 µM) | 0.125 µg/mL (≈ 0.0597 µM) | – | – | 350000 M⁻¹ | 0.125 µg/mL (≈ 0.0597 µM) | 0.08 mg/kg | 112 mg/kg
2 | CC(=O)N[C@@H]1[C@H](O[C@@H]2c3ccc(c(Cl)c3)Oc3cc4cc(c3O[C@@H]3O[C@@H](CO)[C@@H](O)[C@H](O)[C@@H]3NC(=O)CCCCCCC(C)C)Oc3ccc(cc3Cl)C[C@H]3NC(=O)[C@H](N)c5ccc(O)c(c5)Oc5cc(O)cc(c5)[C@H](NC3=O)C(=O)N[C@H]4C(=O)N[C@H]3C(=O)N[C@@H]2C(=O)N[C@H](C(=O)NCCN(CCN)CCN)c2cc(O)cc(O[C@H]4O[C@H](CO)[C@@H](O)[C@@H](O)[C@@H]4O)c2-c2cc3ccc2O)O[C@@H](CO)[C@@H](O)[C@@H]1O | 0.063 µg/mL (≈ 0.0314 µM) | – | 0.063 µg/mL (≈ 0.0314 µM) | – | – | 0.063 µg/mL (≈ 0.0314 µM) | 0.125 µg/mL (≈ 0.0623 µM) | 0.063 µg/mL (≈ 0.0314 µM) | – | – | 350000 M⁻¹ | 0.125 µg/mL (≈ 0.0623 µM) | 0.04 mg/kg | 58 mg/kg

Now from value to compound, other results behind:

Row | MIC (Streptococcus pyogenes [1]) | MIC (Streptococcus pyogenes [2]) | MIC (Enterococcus faecalis) | MIC (Pseudomonas aeruginosa) | MIC (Escherichia coli) | MIC [5] | MIC (Staphylococcus aureus) | MIC (Streptococcus pneumoniae) | MIC (Proteus vulgaris) | Ka [6] | Ka [7] | Structure (SMILES) | MIC [3] | ED50 (Streptococcus pyogenes [4]) | ED50 (Streptococcus pyogenes [8])
3 | 0.125 µg/mL (≈ 0.104 µM) | 0.13 µg/mL (≈ 0.108 µM) | 0.125 µg/mL (≈ 0.104 µM) | > 128 µg/mL | 64 µg/mL (≈ 53.4 µM) | 0.016 µg/mL (≈ 0.0133 µM) | 0.063 µg/mL (≈ 0.0525 µM) | 0.125 µg/mL (≈ 0.104 µM) | 128 µg/mL (≈ 107 µM) | – | – | N[C@H]1C(=O)N[C@@H]2Cc3ccc(c(Cl)c3)Oc3cc4cc(c3O)Oc3ccc(cc3Cl)[C@@H](O)[C@@H]3NC(=O)[C@H](NC(=O)[C@@H]4NC(=O)[C@@H](NC2=O)c2cc(O)cc(c2)Oc2cc1ccc2O)c1ccc(O)c(c1)-c1c(O)cc(O)cc1[C@@H](C(=O)O)NC3=O [TEICOPLANIN AGLYCON] | 0.25 µg/mL (≈ 0.209 µM) | 0.95 mg/kg | –
4 | 0.063 µg/mL (≈ 0.0455 µM) | 0.06 µg/mL (≈ 0.0434 µM) | 0.125 µg/mL (≈ 0.0904 µM) | 8 µg/mL (≈ 5.78 µM) | 2 µg/mL (≈ 1.45 µM) | 0.063 µg/mL (≈ 0.0455 µM) | 0.063 µg/mL (≈ 0.0455 µM) | 0.125 µg/mL (≈ 0.0904 µM) | 64 µg/mL (≈ 46.3 µM) | 75000 M⁻¹ | – | NCCCNCCCCNCCCNC(=O)[C@H]1NC(=O)[C@H]2NC(=O)[C@H](NC(=O)[C@@H]3NC(=O)[C@H]4NC(=O)[C@@H](Cc5ccc(c(Cl)c5)Oc5cc3cc(c5O)Oc3ccc(cc3Cl)[C@H]2O)NC(=O)[C@H](N)c2ccc(O)c(c2)Oc2cc(O)cc4c2)c2ccc(O)c(c2)-c2c(O)cc(O)cc21 | 0.125 µg/mL (≈ 0.0904 µM) | 0.41 mg/kg | –
5 | 0.125 µg/mL (≈ 0.0973 µM) | – | 0.125 µg/mL (≈ 0.0973 µM) | 64 µg/mL (≈ 49.8 µM) | 8 µg/mL (≈ 6.23 µM) | 0.063 µg/mL (≈ 0.0491 µM) | 0.063 µg/mL (≈ 0.0491 µM) | 0.125 µg/mL (≈ 0.0973 µM) | 64 µg/mL (≈ 49.8 µM) | 75000 M⁻¹ | – | NCCNCCNC(=O)[C@H]1NC(=O)[C@H]2NC(=O)[C@H](NC(=O)[C@@H]3NC(=O)[C@H]4NC(=O)[C@@H](Cc5ccc(c(Cl)c5)Oc5cc3cc(c5O)Oc3ccc(cc3Cl)[C@H]2O)NC(=O)[C@H](N)c2ccc(O)c(c2)Oc2cc(O)cc4c2)c2ccc(O)c(c2)-c2c(O)cc(O)cc21 | 0.125 µg/mL (≈ 0.0973 µM) | – | –
